IC50 and inhibition data for 30 molecules are collected here from ChEMBL document CHEMBL3259759, “Discovery of novel bacterial elongation condensing enzyme inhibitors by virtual screening” (Bioorg Med Chem Lett, 2014).

Molecules are shown by their SMILES. pIC50: −log10 of the molar value.

Assay [1] in a line: Inhibition of Escherichia coli FabB by radiochemical assay. The procedure, abridged:
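Radiochemical condensing-enzyme assay with E. coli FabB, run as described earlier except that myristoyl-ACP was replaced by lauryl-ACP. The lauryl-ACP was made with Vibrio harveyi acyl-ACP synthetase. Compounds were first screened at a single final concentration of 200 μM, and selected compounds then went to dose-response testing to derive IC50.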

The nature of assay [2]: Inhibition of Staphylococcus aureus FabF by radiochemical assay.
Assay [3] has as its system Escherichia coli. Put plainly: Inhibition of Escherichia coli FabB at 200 uM by radiochemical assay. The procedure, abridged:
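Radiochemical condensing-enzyme assay with FabB, run per an earlier method except that lauryl-ACP replaced myristoyl-ACP. The lauryl-ACP was made with Vibrio harveyi acyl-ACP synthetase. Compounds were tested at a single final concentration of 200 μM, and inhibition is given as percent.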

Regarding `CN(Cc1ccccc1)Cn1c(=O)oc2ccccc21`, the figures for the pIC50 in assay [1] and in assay [2] were 3.63 and 3.41, respectively. In assay [3], the inhibition is 33.5%.
The molecule `O=c1oc2ccccc2n1CN(Cc1ccc(F)cc1)C1CC1` came in with an inhibition in assay [3] of 5%.
In assay [1], `N#Cc1ccc2oc(=O)n(CN3CCCC3c3cccc(Br)c3)c2c1` (racemic) gave a pIC50 of 3.60. For the same molecule, in assay [3], the inhibition came out at 42.1%.
Molecule `O=c1sc2ccc(Cl)cc2n1CN1CCCC1c1cccc(Br)c1` (racemic) had a pIC50 in assay [1] of 3.52. Also, the inhibition in assay [3] came out at 36.1%.
In assay [1], `O=c1oc2ccc(Cl)cc2n1CN1CCCC1c1cccc(Br)c1` (racemic) gave a pIC50 of 3.59. The same molecule displayed an inhibition in assay [3] of 55.4%.
The molecule `CN(CC1CCOCC1)Cn1c(=O)oc2cc(Cl)ccc21` registered an inhibition in assay [3] of 31.7%.
In assay [3], `CN(Cc1cccc(O)c1)Cn1c(=O)oc2ccc(Cl)cc21` came in with an inhibition of 41.4%.
The same measure, in the same setting: as for `CN1CCC(CN(C)Cn2c(=O)oc3cc(Cl)ccc32)C1` (racemic), the figure is 23.8%; as for `COc1cccc(CN(Cn2c(=O)oc3cc(Cl)ccc32)C2CC2)c1`, 28.3%.
Consider `O=c1oc2ccc(Cl)cc2n1CN1CCCCC1c1ccccc1` (racemic), for which the pIC50 in assay [1] was 3.38. Moreover, the inhibition in assay [3] stood at 30.4%.
As to `O=c1oc2cc(Br)ccc2n1CN(CC1CCCC1)C1CC1`, the inhibition in assay [3] turned out to be 17.7%.
For the molecule `O=c1oc2cc(Cl)ccc2n1CN(Cc1cccnc1)C1CC1`, the inhibition in assay [3] was found to be 23.6%.
Regarding `CN(CCN1CCCC1)Cn1c(=O)oc2cc(Cl)ccc21`, in assay [3], the inhibition is 26.4%.
Same read-out and setting: in the case of `CN(Cc1ccsc1)Cn1c(=O)oc2ccccc21` it was 30%; in that of `O=c1oc2cc(Cl)ccc2n1CN1CCCC2(CCOCC2)C1`, 38.8%.
With `Cc1ccc2oc(=O)n(CN(CC3CCOC3)C3CC3)c2c1` (racemic), the inhibition in assay [3] stood at 40.1%.
In turn, `COc1cccc(C2CCCN2Cn2c(=O)oc3ccc(Cl)cc32)c1` (racemic) showed a pIC50 in assay [1] of 3.52. In assay [3], the inhibition turned out to be 37.1%.
Molecule `O=c1oc2ccccc2n1CN(Cc1ccsc1)C1CC1` yielded an inhibition in assay [3] of 37.8%.
On the same count and under the same terms, in the case of `COc1cccc(C2CCCN2Cn2c(=O)oc3cc(Cl)ccc32)c1` (racemic) it was 36.4%.
`O=c1oc2cc(Cl)ccc2n1CN(CC1CCOC1)C1CC1` (racemic): the pIC50 in assay [1] was 3.10. In assay [3], this molecule returned an inhibition of 24.1%.
Turning to `O=c1oc2ccc(Cl)cc2n1CN1CCC1c1ccccc1` (racemic), the inhibition in assay [3] came to 31.9%.
On to `CN(CC1CCCC1)Cn1c(=O)oc2ccc(Cl)cc21`, for which the inhibition in assay [3] stood at 17.7%.
As for `O=c1oc2ccc(Cl)cc2n1CN1CCCC2(CCOCC2)C1`, in assay [1], the pIC50 is 3.47. For the same molecule, the inhibition in assay [3] amounted to 37.7%.
The matching figures for `O=c1oc2ccc(Cl)cc2n1CN(CC1CCOC1)C1CC1` (racemic): 3.46 and 36.7%.
`O=c1oc2ccccc2n1CN1CCCC1` gave an inhibition in assay [3] of 24%.
The molecule `O=c1oc2cc(Cl)ccc2n1CN1CCCCC1c1ccccc1` (racemic) showed an inhibition in assay [3] of 38%.
Still for that read-out and setting: as for `O=c1oc2cc(Cl)ccc2n1CN(Cc1ccccn1)C1CC1`, the figure is 30%.
In turn, `O=c1oc2cc(Br)ccc2n1CN1CCC2(CC1)OCCO2` showed a pIC50 in assay [1] of 3.22. In assay [3], this molecule showed an inhibition of 32.7%.
On to `O=c1oc2cc(Cl)ccc2n1CN(Cc1ccc(F)cc1)C1CC1`, for which the inhibition in assay [3] was 32.1%.
`CC(CN(C)Cn1c(=O)oc2cc(Cl)ccc21)N1CCOCC1` (racemic) yielded an inhibition in assay [3] of 24.3%.
